Published values pooled from the literature.
Medium: Caco-2

`O=C(NCc1nc(-c2ccc(C(F)(F)F)cc2)cs1)[C@H]1CCCN(C(=O)CO[C@H]2CCCNC2)C1` gave an efflux ratio of 160.
`Cc1ccc(N(c2ccc(NC(=O)CN(C)c3ccccc3N3CCCC3=O)cc2)C(C)C)cc1` gave an efflux ratio of 2.3.
The efflux ratio of `N#Cc1ccc(C[C@H](Nc2ncc(-c3ccc(F)cc3)o2)C(=O)N2CCc3ccccc32)cc1` is reported as 19 (100 µM; 2 h).
`O=C(NCc1nc(-c2ccc(C(F)(F)F)cc2)cs1)[C@H]1CCCN(C(=O)COCCN2CCCC2)C1` gave an efflux ratio of 46.
For `CC(C)c1nc(N(C)S(C)(=O)=O)nc(-c2ccc(F)cc2)c1/C=C/[C@@H](O)C[C@@H](O)CC(=O)O`, the efflux ratio was 142 (5 µM; 2 h).
The efflux ratio of `O=c1c(O[C@@H]2O[C@H](CO)[C@H](O)[C@H](O)[C@H]2O)c(-c2ccc(O)c(O)c2)oc2cc(O)cc(O)c12` is reported as 1.26 (50 µg/mL).
For `Cc1cc(C)c(CNC(=O)c2cc(Cl)c3c(c2C)O[C@@](C)([C@H]2CC[C@H](N(C)C)CC2)O3)c(=O)[nH]1`, the efflux ratio was 52.4 (1 µM).
For `CCOCC(=O)N1CCC[C@H](C(=O)NCc2nc(-c3ccc(C#N)nc3)cs2)C1`, the efflux ratio was 4.3.
`COc1cc(NC(=O)Cn2cc(Cl)c3cc(F)c(-c4cnn(C)c4)cc32)cc(OC)c1OC` gave an efflux ratio of 18.2.
`O=C1CCC(N2Cc3cc(C4CCN(Cc5ccccc5)CC4)ccc3C2=O)C(=O)N1` (centres unmarked) has an efflux ratio of 1.9 (10 µM; 2 h).
`N#Cc1ccc(C[C@H](Nc2nnc(-c3ccc(F)cc3)o2)C(=O)N2CCc3ccccc32)cc1` has an efflux ratio of 3.8 (100 µM; 2 h).
For `O=c1cc(-c2ccc(O)cc2)oc2c([C@@H]3O[C@H](CO)[C@@H](O)[C@H](O)[C@H]3O)c(O)cc(O)c12`, the efflux ratio was 1.11 (50 µg/mL).
`NCCOCC(=O)N1CCC[C@H](C(=O)NCc2nc(-c3ccc(C(F)(F)F)cc3)cs2)C1` gave an efflux ratio of 120.
With `O=C(Nc1ccc(OC(F)(F)F)cc1)N[C@H]1CC[C@H](Oc2ccc(C(=O)O)cc2)CC1` the efflux ratio was 0.98.
